# Test results taken from ChEMBL document CHEMBL4385596, “Fragment-Based Discovery of a Qualified Hit Targeting the Latency-Associated Nuclear Antigen of the Oncogenic Kaposi's Sarcoma-Associated Herpesvirus/Human Herpesvirus 8” (J Med Chem, 2019).
# Activity calls are given as the source filed them. No cut-off for these calls is given here.
# Tested on: ORF 73 (Human herpesvirus 8), O40947 [UNDEFINED MUTATION]
# Experiment: Inhibition of fluorescent labelled LBS2 DNA binding to human herpesvirus 8 C-terminal His-tagged LANA oligomerization deficient mutant DBD (1008 to 1146 residues) expressed in Escherichia coli BL21 (DE3) at 1 mM preincubated for 60 mins followed by fluorescent labelled LBS2 addition and measured after 90 mins by fluorescence polarization assay relative to control
# Conditions: Human gammaherpesvirus 8
# Method in brief: (§1)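 Single-concentration FP competition assay (1 mM or 500 µM compound). LANA DBD mutant (200 nM final) pre-incubated with compound for 60 min, then fluorescein-labelled LBS2 (10 nM final) added and incubated 90 min. Buffer was HEPES/NaCl/Tween20 with 5% DMSO. Read at excitation 485 nm, emission 520 nm. Percent inhibition from duplicates in two independent experiments.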
row,SMILES,inhibition
1,O=C(O)c1ccc(-n2ccnn2)cc1,35%
2,Cc1cn(-c2ccccc2N)cn1,91%
3,O=[N+]([O-])c1ccccc1-n1ccnc1,74%
4,Nc1ccc(-n2ccnc2)cc1,inactive
5,O=C(O)c1cccc(-n2cc(-c3ccccc3)nn2)c1,43%
6,Oc1ccccc1-n1ccnc1,51%
7,O=C(O)c1ccccc1-n1cc(-c2ccccc2)nn1,13%
8,Nc1cccc(-n2ccnc2)c1,inactive
9,O=[N+]([O-])c1cccc(-n2ccnc2)c1,21%
10,O=C(O)c1ccc(-n2ccnc2)cc1,13%
11,O=C(O)c1ccccc1-n1ccnn1,12%
12,CC(=O)Nc1ccccc1-n1ccnc1,32%
13,O=[N+]([O-])c1ccc(-n2ccnc2)cc1,22%
14,O=C(O)c1ccccc1-n1ccnc1,50%
15,O=C(O)c1cccc(-n2ccnn2)c1,98%
16,COc1ccccc1-n1ccnc1,15%
17,Nc1ccccc1-n1cnc2ccccc21,32%
18,Nc1ccccc1-n1cnc(Br)c1,13%
19,O=C(O)c1cccc(-n2ccnc2)c1,19%

# Tested on: not listed separately
# Experiment: Binding affinity to fluorescent labelled LBS2 DNA (unknown origin) by fluorescence polarization assay
# Conditions: not given
# Method in brief: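 Fixed concentration of His-tagged oligomerization-deficient LANA DBD mutant (aa1008-1146, 200 nM final) was pre-incubated 60 min with compound. Fluorescein-labelled LBS2 (10 nM final) was then added and incubated 90 min. Buffer was 10 mM HEPES, 150 mM NaCl, 0.005% Tween20, 5% DMSO. Polarization was read at ex 485/em 520 nm. Runs were done with and without LANA to exclude DNA or quenching interference. Duplicates, two independent experiments.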
row,SMILES,Activity
1,O=C(O)c1ccc(-n2ccnn2)cc1,inactive
2,O=C(O)c1ccc(-n2cc(-c3cccc(NCCN4CCOCC4)c3)nn2)cc1,inactive
3,Cc1cn(-c2ccccc2N)cn1,inactive
4,NCc1cn(-c2ccc(C(=O)O)cc2)nn1,inactive
5,O=C(O)c1ccc(-n2cc(-c3cccc(NCCc4ccccc4)c3)nn2)cc1,inactive
6,O=[N+]([O-])c1ccccc1-n1ccnc1,inactive
7,Nc1ccc(-n2ccnc2)cc1,inactive
8,O=C(O)c1ccc(-c2cn(-c3ccc(O)cc3)nn2)cc1,inactive
9,COCc1cn(-c2ccc(C(=O)OC)cc2)nn1,inactive
10,COCc1cn(-c2ccc(C(=O)O)cc2)nn1,inactive
11,Nc1ccc(-c2cn(-c3ccc(C(=O)O)cc3)nn2)cc1,inactive
12,COC(=O)c1cn(-c2ccc(C(=O)O)cc2)nn1,inactive
13,Nc1cccc(-c2cn(-c3ccc(C(=O)O)cc3)nn2)c1,inactive
14,O=C(O)c1ccc(-n2cc(-c3ccccc3NCC3CCCCC3)nn2)cc1,inactive
15,O=C(O)c1cccc(-n2cc(-c3ccccc3)nn2)c1,inactive
16,Nc1ccc(-n2cc(-c3ccc(C(=O)O)cc3)nn2)cc1,inactive
17,Oc1ccccc1-n1ccnc1,inactive
18,CC(=O)OCc1cn(-c2ccc(C(=O)O)cc2)nn1,inactive
19,COc1ccc(-c2cn(-c3ccc(C(=O)O)cc3)nn2)cc1,inactive
20,O=C(O)c1ccccc1-n1cc(-c2ccccc2)nn1,inactive
21,Nc1cccc(-n2ccnc2)c1,inactive

row,SMILES,Activity
1,O=C(O)c1ccc(-n2cc(C3CC3)nn2)cc1,inactive
2,O=C(O)c1ccc(-n2cc(CO)nn2)cc1,inactive
3,O=[N+]([O-])c1cccc(-n2ccnc2)c1,inactive
4,O=C(O)c1ccc(-n2ccnc2)cc1,inactive
5,O=C(O)c1ccc(-n2cc(-c3ccc(NCC4CCCCC4)cc3)nn2)cc1,inactive
6,O=C(O)c1ccc(-n2cc(-c3ccc(CO)cc3)nn2)cc1,inactive
7,O=C(O)c1ccccc1-n1ccnn1,inactive
8,CC(=O)Nc1ccccc1-n1ccnc1,inactive
9,O=[N+]([O-])c1ccc(-n2ccnc2)cc1,inactive
10,O=C(O)c1cccc(-n2ccnn2)c1,inactive
11,COc1ccccc1-n1ccnc1,inactive
12,O=C(O)c1ccc(-n2cc(-c3ccccc3)nn2)cc1,inactive
13,Nc1ccccc1-n1cnc2ccccc21,inactive
14,Nc1ccccc1-c1cn(-c2ccc(C(=O)O)cc2)nn1,inactive
15,Nc1cccc(-c2cn(-c3ccccc3)nn2)c1,inactive
16,Nc1ccccc1-n1cnc(Br)c1,inactive
17,Nc1ccccc1-n1cc(-c2ccc(C(=O)O)cc2)nn1,inactive
18,O=C(O)c1cccc(-n2ccnc2)c1,inactive
19,COC(=O)c1ccc(-n2cc(CO)nn2)cc1,inactive
20,O=C(O)c1ccc(-n2cc(C3(O)CCCC3)nn2)cc1,inactive
21,O=C(O)c1ccc(-n2cc(-c3cccc(NCC4CCCCC4)c3)nn2)cc1,inactive

# Molecular target: T1, ORF 73 (Human herpesvirus 8, UniProt O40947)
# Experiment: Inhibition of fluorescent labelled LBS2 DNA binding to human herpesvirus 8 C-terminal His-tagged LANA oligomerization deficient mutant DBD (1008 to 1146 residues) expressed in Escherichia coli BL21 (DE3) preincubated for 60 mins followed by fluorescent labelled LBS2 addition and measured after 90 mins by fluorescence polarization assay
# Set-up: species or system Human gammaherpesvirus 8
# Conditions: not given
# Method in brief: (§2)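 FP competition assay. His-tagged LANA DBD mutant (200 nM final) pre-incubated with serially varied compound for 60 min. Fluorescein-labelled LBS1, LBS2 or LBS3 (10 nM final) then added and incubated 90 min. Buffer was 10 mM HEPES, 150 mM NaCl, 0.005% Tween20 with 5% DMSO. Read at excitation 485 nm, emission 520 nm. Duplicates in two independent experiments. Runs without LANA checked for interference. IC50 derived from dose-response.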
row,SMILES,IC50
1,O=C(O)c1ccc(-n2cc(-c3cccc(NCCN4CCOCC4)c3)nn2)cc1,Not Active
2,O=C(O)c1ccc(-n2cc(-c3cccc(NCCc4ccccc4)c3)nn2)cc1,Not Active
3,O=C(O)c1ccc(-n2cc(-c3ccccc3NCC3CCCCC3)nn2)cc1,Not Active
4,CC(=O)OCc1cn(-c2ccc(C(=O)O)cc2)nn1,Not Active
5,O=C(O)c1ccc(-n2cc(-c3ccc(NCC4CCCCC4)cc3)nn2)cc1,Not Active
6,Nc1cccc(-c2cn(-c3ccccc3)nn2)c1,Not Active
7,O=C(O)c1ccc(-n2cc(-c3cccc(NCC4CCCCC4)c3)nn2)cc1,Not Active

# Same assay, conditions: read-out: IC50
row,SMILES,IC50
1,NCc1cn(-c2ccc(C(=O)O)cc2)nn1,30 µM
2,O=C(O)c1ccc(-c2cn(-c3ccc(O)cc3)nn2)cc1,52 µM
3,COCc1cn(-c2ccc(C(=O)OC)cc2)nn1,237 µM
4,COCc1cn(-c2ccc(C(=O)O)cc2)nn1,210 µM
5,Nc1ccc(-c2cn(-c3ccc(C(=O)O)cc3)nn2)cc1,14 µM
6,COC(=O)c1cn(-c2ccc(C(=O)O)cc2)nn1,163 µM
7,Nc1cccc(-c2cn(-c3ccc(C(=O)O)cc3)nn2)c1,109 µM
8,Nc1ccc(-n2cc(-c3ccc(C(=O)O)cc3)nn2)cc1,19 µM
9,O=C(O)c1ccc(-n2cc(C3CC3)nn2)cc1,694 µM
10,O=C(O)c1ccc(-n2cc(CO)nn2)cc1,79 µM
11,O=C(O)c1ccc(-n2cc(-c3ccc(CO)cc3)nn2)cc1,27 µM
12,O=C(O)c1ccccc1-n1ccnc1,333 µM
13,O=C(O)c1ccc(-n2cc(-c3ccccc3)nn2)cc1,232 µM
14,Nc1ccccc1-c1cn(-c2ccc(C(=O)O)cc2)nn1,28 µM
15,Nc1ccccc1-n1cc(-c2ccc(C(=O)O)cc2)nn1,18 µM
16,COC(=O)c1ccc(-n2cc(CO)nn2)cc1,84 µM
17,O=C(O)c1ccc(-n2cc(C3(O)CCCC3)nn2)cc1,159 µM

# Tested on: ORF 73 (Human herpesvirus 8), O40947 [UNDEFINED MUTATION]
# Experiment: Inhibition of 5'-Dy682-labelled LBS1 DNA binding to human herpesvirus 8 C-terminal His-tagged LANA oligomerization deficient mutant DBD (1008 to 1146 residues) expressed in Escherichia coli BL21 (DE3) at 500 uM preincubated for 1 hr followed by 5'-Dy682-labelled LBS1 DNA addition and measured after 30 mins by electrophoretic mobility shift assay
# Conditions: Human gammaherpesvirus 8
# Method in brief: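 Native-gel EMSA. LANA DBD mutant (200 nM final) pre-incubated with compound for 1 h at RT in the dark, then Dy-682-labelled LBS1 probe (20 nM) added. Complex and free-probe band intensities normalised to 0–100% inhibition. Run in duplicate; purified GST served as control.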
row,SMILES,inhibition
1,Nc1ccc(-c2cn(-c3ccc(C(=O)O)cc3)nn2)cc1,Active
2,Nc1cccc(-c2cn(-c3ccc(C(=O)O)cc3)nn2)c1,inactive
3,Nc1ccccc1-c1cn(-c2ccc(C(=O)O)cc2)nn1,Active
4,Nc1ccccc1-n1cc(-c2ccc(C(=O)O)cc2)nn1,Active
5,O=C(O)c1ccc(-n2cc(C3(O)CCCC3)nn2)cc1,inactive

# Tested on: ORF 73 (Human herpesvirus 8), O40947 [UNDEFINED MUTATION]
# Experiment: Inhibition of fluorescent labelled LBS2 DNA binding to human herpesvirus 8 C-terminal His-tagged LANA oligomerization deficient mutant DBD (1008 to 1146 residues) expressed in Escherichia coli BL21 (DE3) at 500 uM preincubated for 60 mins followed by fluorescent labelled LBS2 addition and measured after 90 mins by fluorescence polarization assay relative to control
# Conditions: Human gammaherpesvirus 8
# Method in brief: as §1
row,SMILES,inhibition
1,COc1ccc(-c2cn(-c3ccc(C(=O)O)cc3)nn2)cc1,20%

# Molecular target: T1, ORF 73
# Experiment: Inhibition of fluorescent labelled LBS3 DNA binding to human herpesvirus 8 C-terminal His-tagged LANA oligomerization deficient mutant DBD (1008 to 1146 residues) expressed in Escherichia coli BL21 (DE3) preincubated for 60 mins followed by fluorescent labelled LBS2 addition and measured after 90 mins by fluorescence polarization assay
# Set-up: species or system Human gammaherpesvirus 8
# Conditions: not given
# Method in brief: as §2
row,SMILES,IC50
1,Nc1ccc(-c2cn(-c3ccc(C(=O)O)cc3)nn2)cc1,12 µM
2,Nc1cccc(-c2cn(-c3ccc(C(=O)O)cc3)nn2)c1,106 µM
3,Nc1ccccc1-c1cn(-c2ccc(C(=O)O)cc2)nn1,26 µM
4,Nc1ccccc1-n1cc(-c2ccc(C(=O)O)cc2)nn1,26 µM
5,O=C(O)c1ccc(-n2cc(C3(O)CCCC3)nn2)cc1,39 µM

# Molecular target: T1, ORF 73
# Experiment: Inhibition of fluorescent labelled LBS1 DNA binding to human herpesvirus 8 C-terminal His-tagged LANA oligomerization deficient mutant DBD (1008 to 1146 residues) expressed in Escherichia coli BL21 (DE3) preincubated for 60 mins followed by fluorescent labelled LBS2 addition and measured after 90 mins by fluorescence polarization assay
# Set-up: species or system Human gammaherpesvirus 8
# Conditions: not given
# Method in brief: as §2
row,SMILES,IC50
1,Nc1ccc(-c2cn(-c3ccc(C(=O)O)cc3)nn2)cc1,19 µM
2,Nc1cccc(-c2cn(-c3ccc(C(=O)O)cc3)nn2)c1,136 µM
3,Nc1ccccc1-c1cn(-c2ccc(C(=O)O)cc2)nn1,25 µM
4,Nc1ccccc1-n1cc(-c2ccc(C(=O)O)cc2)nn1,25 µM
5,O=C(O)c1ccc(-n2cc(C3(O)CCCC3)nn2)cc1,104 µM

# Tested on: ORF 73 (Human herpesvirus 8), O40947 [UNDEFINED MUTATION]
# Experiment: Inhibition of 5'-Dy682-labelled LBS1/LBS2 DNA binding to human herpesvirus 8 C-terminal His-tagged LANA oligomerization deficient mutant DBD (1008 to 1146 residues) expressed in Escherichia coli BL21 (DE3) at 500 uM preincubated for 1 hr followed by 5'-Dy682-labelled LBS1 DNA addition and measured after 30 mins by electrophoretic mobility shift assay
# Conditions: Human gammaherpesvirus 8
# Method in brief: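 Native-gel EMSA with a longer Dy-682-labelled probe carrying both LBS1 and LBS2 (20 nM). LANA DBD mutant (200 nM) pre-incubated with compound (500 µM) for 1 h at RT in the dark. Buffer was Tris-HCl pH 7.5 with KCl, MgCl2, DTT, EDTA, glycerol, Tween20, BSA and poly(dI-dC). Band intensities normalised to percent inhibition. Run in duplicate; GST served as control.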
row,SMILES,inhibition
1,Nc1ccc(-c2cn(-c3ccc(C(=O)O)cc3)nn2)cc1,Active
2,Nc1cccc(-c2cn(-c3ccc(C(=O)O)cc3)nn2)c1,inactive
3,Nc1ccccc1-c1cn(-c2ccc(C(=O)O)cc2)nn1,Active
4,Nc1ccccc1-n1cc(-c2ccc(C(=O)O)cc2)nn1,Active
5,O=C(O)c1ccc(-n2cc(C3(O)CCCC3)nn2)cc1,inactive
